98 compounds from ChEMBL document CHEMBL4513216, “Probing the Open Global Health Chemical Diversity Library for Multistage-Active Starting Points for Next-Generation Antimalarials” (ACS Infect Dis, 2020) can be followed below.

A short description of the data set: Toxicity liver stage against HepG2, at 10uM. Format: cell-based. Also noted: test concentration 10 uM, cell line HepG2-A16-CD81EGFP. The conditions noted are these: human, HepG2-A16-CD81EGFP cells; read-out: INHIBITION
In outline: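 Uninfected HepG2-A16-CD81EGFP cells, 3 × 10^3 per well, 1536-well, plated on prespotted compound at 10 μM final, parasite-free screening media added to match infected plates; puromycin 10 μM positive, DMSO 0.5% negative; run in parallel with 48 h PbLuc assay at 37 °C, 5% CO2; viability by CellTiter-Glo luminescence, normalized to controls.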
On to `Cc1ccc2nc3n(c2c1)[C@@H](CNCc1nccs1)COC3`, for which the cytotoxicity at 10 µM is -4.31%.
In the case of `COCCNC(=O)N1CCN(C(=O)c2nsc3ccc(C)cc23)CC1` it was 7%.
Regarding `CC(=O)N1N=C(c2ccco2)OC1C(=O)N(CC(C)C)CC(C)C` (stereo not drawn), the cytotoxicity at 10 µM was -1.31%.
For `Nc1cccnc1N1CCN(c2ccccc2)CC1` the value was -2.95%.
Take `CSCC[C@H](NC(=O)CCn1ccc2c(Cl)cccc21)C(=O)O`: the cytotoxicity at 10 µM turned out to be 2.42%.
With `O=C(Nc1ccccn1)c1csc(NC2CCCC2)n1`, the cytotoxicity at 10 µM amounted to 9.09%.
`CS(=O)(=O)N1CCC(CNC(=O)C2CCCC2)CC1`: the cytotoxicity at 10 µM came out at 1.2%.
In the case of `CC(=O)N1CCC2(CC1)CN(C(=O)c1ccc3c(c1)OCCO3)C2` it was 9.15%.
As for `CN1C(=O)CC[C@@H]2[C@H]1CCN2S(=O)(=O)c1cccs1`, the cytotoxicity at 10 µM was -1.54%.
On to `CCOCC1CN(c2ncc(F)cn2)Cc2cn(CC)nc21` (stereo not drawn), for which the cytotoxicity at 10 µM worked out at 8.31%.
For `O=C(c1ccnnc1)N1CCc2onc(CN3CCCC3)c2C1` the value was 7.31%; for `CN(C)CCN1CCN(CC2CC2)c2ncccc2C1`, -3.03%; for `CC(C)(C)CC(=O)N1CCCC2(CC(C(=O)Nc3ccccc3)=NO2)C1` (stereo not drawn), -6.63%.
As to `Cc1cccc(N2CC3(CCN(S(=O)(=O)c4ccccc4)C3)CC2=O)c1` (stereo not drawn), the cytotoxicity at 10 µM was 11%.
Regarding `O=C(O)c1ccc2c(c1)C1(CCCCC1)CN2C(=O)c1ccnnc1`, the cytotoxicity at 10 µM came out at 3.59%.
For `Cn1nccc1C(=O)N1CCCC2(CCN(c3ccsc3)C2=O)C1` (stereo not drawn) the value was -121%; for `Cc1nccc([C@@H]2C[C@@H]3CCN(Cc4cccs4)C[C@H]3O2)n1`, -143%; for `O=C1CC(c2cccs2)Cc2[nH]c(=O)ccc21` (stereo not drawn), 0.185%.
As for `CC(C)c1cc2c(O)nc(CSCC(=O)O)nc2s1`, the cytotoxicity at 10 µM is -4.61%.
Take `CN1CCN(c2nc(O)c3c(-c4ccccn4)ccnc3n2)CC1`: the cytotoxicity at 10 µM was -6.6%.
With `Cc1ccc(OCc2ccc(C(=O)O)s2)cc1C`, the cytotoxicity at 10 µM was determined as 9.18%.
For `O=C(NCc1ccccc1)NCc1nc(-c2ccncc2)n[nH]1`, the cytotoxicity at 10 µM came to 0.449%.
Turning to `COCC(=O)N1CCCCC1c1ccncn1` (stereo not drawn), the cytotoxicity at 10 µM is -27.8%.
In the case of `O=C(C1CCCC1)N1CCC(c2ncc3c(n2)CCNC3)C1` (stereo not drawn) it was -15.3%.
In the case of `Cc1ccc2c(c1)C(=O)NCC1(CCN(C(=O)c3cnccn3)CC1)O2` it was -15.8%.
For the compound `CCC(CC)c1cc(C(=O)N2CCN(C(C#N)C(C)C)CC2)on1` (stereo not drawn), the cytotoxicity at 10 µM was found to be 1.87%.
Turning to `O=C(CCC1CCCC1)N1CCC(O)(C(F)(F)F)C1` (stereo not drawn), the cytotoxicity at 10 µM was -0.0394%.
With `COc1cc(F)cc(CNC(=O)Nc2ccn(CC(F)F)n2)c1`, the cytotoxicity at 10 µM was -2.21%.
Regarding `COC(=O)C1CCCCN1C(=O)c1ccc(N(C)C)cc1F` (stereo not drawn), the cytotoxicity at 10 µM came out at 5.97%.
`COc1ccc(C)cc1CN(C)CC(N)=O`: the cytotoxicity at 10 µM was -0.691%.
For `CN(C)c1nc(CNC(=O)NC2COc3ccccc32)cs1` (stereo not drawn), the cytotoxicity at 10 µM was -3.38%.
For `CC(Cc1ccc(C(F)(F)F)cc1)C(=O)N1CCCS1(=O)=O` (stereo not drawn), the cytotoxicity at 10 µM is -1.01%.
As for `CC(NC(=O)CCNC(=O)c1ccoc1)c1ccccc1` (stereo not drawn), the cytotoxicity at 10 µM was 5.66%.
In the case of `CC(C)c1nccn1CCC(=O)NCC(C)(O)c1ccco1` (stereo not drawn) it was 1.23%; in that of `NC(=O)CN(Cc1ncc(-c2ccccc2)o1)C1CCCC1`, -4.3%.
With `CC(C)N1CCCC(CNC(=O)c2ccnc(-n3ccnc3)c2)C1` (stereo not drawn), the cytotoxicity at 10 µM is -6.23%.
For the compound `Cn1cc(N2CCCC(Nc3ccc4c(c3)CCC(=O)N4)C2=O)cn1` (stereo not drawn), the cytotoxicity at 10 µM is -1.56%.
Consider `O=C(Cc1cccs1)NCc1ccnc(OC2CCOCC2)c1`, for which the cytotoxicity at 10 µM was -1.22%.
In the case of `CCOCCOC(C)C(=O)Nc1ccc2c(ccn2CC)c1` (stereo not drawn) it was 3.99%.
Consider `CC1CCN(CCCNC(=O)C2CCCCC2)CC1`, for which the cytotoxicity at 10 µM is -2.63%.
With `CC(C)(C(=O)NCCC(=O)O)c1cccc(Br)c1`, the cytotoxicity at 10 µM was determined as 7.01%.
In the case of `CN(C)CCN1CCC(NC2CSCCc3ccccc32)CC1` (stereo not drawn) it was -8.77%; in that of `C[S+]([O-])c1nncn1CC(=O)c1cccc(Br)c1` (stereo not drawn), 1.08%.
For `O=C(Nc1cccc(N2CCN(CC3CC3)CC2)c1)N1CCCC1`, the cytotoxicity at 10 µM was found to be 0.441%.
`O=C(NCc1ccccc1Cn1cncn1)N1CCCC1`: the cytotoxicity at 10 µM is -5%.
As to `OC1(CNc2cc(C(F)(F)F)nc3ccccc23)CCOCC1`, the cytotoxicity at 10 µM was -11.3%.
On to `COc1ccccc1C(NC(=O)NC1CC1)c1noc(C)n1` (stereo not drawn), for which the cytotoxicity at 10 µM is -4.12%.
For `O=C(Nc1cc(C2CCOCC2)[nH]n1)c1ccc(Cl)cn1` the value was 0.78%; for `COc1ccccc1CNC(=O)CNc1ccccc1C(C)=O`, 4.7%; for `CC(C1CC1)n1nccc1NC(=O)CN(C)C(=O)OC(C)(C)C` (stereo not drawn), 0.258%.
As to `Cc1cccc(C(C)(C)CNC(=O)CCSc2nnnn2C)c1`, the cytotoxicity at 10 µM is -1.09%.
`CN(C(=O)NCCCNc1ccccn1)C1CCS(=O)(=O)C1` (stereo not drawn): the cytotoxicity at 10 µM amounted to 4.67%.
For `Cc1cccc(NC(=O)CCNCc2c(C)nn(C)c2N(C)C)n1` the value was 7.82%; for `O=C(CNC(=O)c1cnc2ccccc2c1O)NCCn1ccnc1`, -3.02%; for `CCN(C)CC1CCN(C(=O)Nc2ccc(-c3csnn3)cc2)C1` (stereo not drawn), -2.15%.
Regarding `CC(=O)N1CCN(Cc2nnc(C(C)(C)C)o2)CC1`, the cytotoxicity at 10 µM is -0.549%.
Turning to `CCN(CC)C(CNC(=O)c1ccc(S(C)(=O)=O)cc1)c1ccco1` (stereo not drawn), the cytotoxicity at 10 µM is -0.00646%.
`Cc1nc(O)cc(CN2CC=C(c3cnn(C(C)(C)C)c3)CC2)n1`: the cytotoxicity at 10 µM was -7.17%.
For `CCc1nnsc1C(=O)NCCC1CN(C(C)C)CCO1` (stereo not drawn) the value was -7.07%; for `O=C(c1ccc(C2CCCN2C(=O)c2ccc[nH]2)s1)N1CCSCC1` (stereo not drawn), 3.59%; for `Cc1cc(C(=O)N2CCc3c(nc(-c4ccncc4)[nH]c3=O)C2)no1`, -1.28%.
For `COc1cccc(-c2n[nH]cc2C(=O)NC(C)c2n[nH]c(C)n2)c1` (stereo not drawn), the cytotoxicity at 10 µM is -6.26%.
For the compound `CCN(CCn1cccn1)Cc1nc(-c2ccoc2)oc1C`, the cytotoxicity at 10 µM is -5.48%.
For `CCC(C(=O)N(C)Cc1cc(C2CC2)[nH]n1)n1cccn1` (stereo not drawn) the value was -8.35%; for `Cc1cc(C2CCC2)nc(N2CCC3(CCNC(=O)CC3)CC2)n1`, -10.1%.
Turning to `CCN(CCc1nc2cc(C)ccc2[nH]1)C(=O)[C@@H](N)CCSC`, the cytotoxicity at 10 µM is -9.28%.
For `CCn1ncnc1C1CC(=O)NCc2nc(N3CCCC3)sc21` (stereo not drawn) the value was -2.4%; for `Cc1cc(C)c2nc(CN(C)C(C)c3ccncn3)cc(O)c2c1` (stereo not drawn), 4.11%; for `O=C1CCC2(CCN(Cc3ncccn3)CC2)CN1CCCO`, -8.11%.
In the case of `COC1CCN(S(=O)(=O)NCC2COc3ccccc3C2)CC1` (stereo not drawn), the cytotoxicity at 10 µM was -1.08%.
For `CCn1nc(C)c(CN(CCOC)C(=O)c2ccccc2N(C)C)c1C`, the cytotoxicity at 10 µM is -1.14%.
Turning to `CN(Cc1csc(-c2cccs2)n1)C(=O)CCn1ccccc1=O`, the cytotoxicity at 10 µM is 22.7%.
Take `Cc1ccc(NC2CCN(C(=O)c3cnn(C(C)(C)C)c3)CC2)nn1`: the cytotoxicity at 10 µM was -0.939%.
Regarding `Cc1ccc(-c2noc(CN3CCn4c(nnc4C4CC4)C3)n2)cc1`, the cytotoxicity at 10 µM is -9.04%.
For `CC(C)CN(Cc1nc2c(cnn2C)c(=O)[nH]1)CC(C)C` the value was -5.36%; for `CN(Cc1noc(C2CC2)n1)C1CCN(Cc2cccc(F)c2F)C1` (stereo not drawn), -13%; for `CCc1ncncc1C(=O)N1CCCC(n2nc(C)nc2C)C1` (stereo not drawn), -6.54%.
`Cc1csc(N2CCCN(C(=O)C3(C#N)CCCC3)CC2)n1`: the cytotoxicity at 10 µM is -1.01%.
For `COc1ccc(C(=O)N2CCC(Nc3cccnn3)CC2)c(F)c1` the value was -8.96%; for `Cc1noc(C(C)C)c1C(=O)NCCN1CCOCC1`, -8.73%; for `CC(=O)N1CCCN(C(=O)NCCOc2ccc3c(c2)OCO3)CC1`, -14.9%.
In the case of `CC(NC(=O)CCC1CCCCC1)c1nnc2n1CCC2` (stereo not drawn), the cytotoxicity at 10 µM is -27.1%.
For `CN(C)c1ccc(C(=O)N2CCCN(Cc3cscn3)CC2)nn1`, the cytotoxicity at 10 µM is -9.39%.
As to `CCc1n[nH]c(C2CN(C(=O)Cc3cccs3)CCO2)n1` (stereo not drawn), the cytotoxicity at 10 µM was 2.83%.
With `Cc1nn(C)c(C)c1C1CCCN1Cc1nc2ccccc2c(=O)[nH]1` (stereo not drawn), the cytotoxicity at 10 µM is -15.9%.
As for `Cc1nc(CN2CCOC(Cn3cccn3)C2)nc2ccccc12` (stereo not drawn), the cytotoxicity at 10 µM is -24.8%.
Take `Cc1csc(CNC(=O)N(C)Cc2ccc3c(c2)OCO3)n1`: the cytotoxicity at 10 µM is -4.31%.
Consider `CCc1nc(CN2CCCN(C(=O)c3cn[nH]c3C)CC2)cs1`, for which the cytotoxicity at 10 µM is -2.97%.
Regarding `CC(C)c1cc(C(=O)NCCn2nc3ccccn3c2=O)n[nH]1`, the cytotoxicity at 10 µM was -8.5%.
As for `Cc1nc(CN(C)C2CCCN(c3cccnn3)C2)no1` (stereo not drawn), the cytotoxicity at 10 µM is -7.1%.
Regarding `Cc1nc(-c2ccc(Cl)s2)sc1C(=O)NCCS(N)(=O)=O`, the cytotoxicity at 10 µM is -2.09%.
Consider `Cc1nc(C2CCCN2C(=O)c2cc3c(s2)CCCC3)no1` (stereo not drawn), for which the cytotoxicity at 10 µM was -11.2%.
Take `CCOC(=O)N1CCC(C(=O)c2cc(F)ccc2F)CC1`: the cytotoxicity at 10 µM was -8.11%.
Regarding `Cc1noc(C)c1CN1CCn2cc(CN3CCCCC3)nc2C1`, the cytotoxicity at 10 µM came to 8.95%.
For `CC(C)NC1CCc2c(ccc(=O)n2CCN(C)C)C1` (stereo not drawn), the cytotoxicity at 10 µM is -1.7%.
Consider `CC(C)(C)c1n[nH]cc1CNC1CCC(C(F)(F)F)CC1` (stereo not drawn), for which the cytotoxicity at 10 µM was determined as 4.25%.
With `CC(C)NC1CC2(CCNCC2)c2cc(F)ccc21` (stereo not drawn), the cytotoxicity at 10 µM was -9.05%.
Consider `COCCN1C(=O)[C@@H]2CC[C@H]1CN(c1ncccn1)C2`, for which the cytotoxicity at 10 µM was 7.01%.
